# Screening data: PubChem, Broad Institute
# IDH1 R132H inh: inhibitors of IDH1 R132H reductase, primary screen, biochemical, plate reader, single point; diaphorase/resazurin fluorescence, 60 min; inhibition, % at 10 µM; 70,000 tested, 0.18% active; in the data active means inhibition above about 34%; inconclusive means no clear call, values can overlap the other calls; inactive means below about 11%;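 further: 0% = DMSO and 100% = no enzyme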
# Target sequence (O75874 whole entry R132H): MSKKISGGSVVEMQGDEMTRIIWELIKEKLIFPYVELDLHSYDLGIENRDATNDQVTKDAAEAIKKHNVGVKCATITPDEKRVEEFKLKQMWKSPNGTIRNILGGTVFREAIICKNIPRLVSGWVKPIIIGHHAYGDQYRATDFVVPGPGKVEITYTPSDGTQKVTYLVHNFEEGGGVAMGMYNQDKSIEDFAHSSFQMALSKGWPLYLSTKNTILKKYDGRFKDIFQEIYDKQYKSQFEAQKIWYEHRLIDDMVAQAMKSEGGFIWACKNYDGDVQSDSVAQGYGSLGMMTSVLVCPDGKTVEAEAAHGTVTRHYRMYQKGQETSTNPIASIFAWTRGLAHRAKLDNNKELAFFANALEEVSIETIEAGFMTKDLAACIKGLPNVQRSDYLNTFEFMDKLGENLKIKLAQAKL
# KDM4C inh: inhibitors of GASC-1 (KDM4C) histone demethylase, primary screen, biochemical, single concentration HTS; Lysine-specific demethylase 4C (Homo sapiens), Q9H3R0; GST-KDM4C 2-372, H3K9me3 peptide, LANCE TR-FRET; inhibition, % at 12.5 µM; 96,000 tested, 0.15% active; AID 720574, 2013;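 active means mean replicate inhibition above about 25%, with at least 55% of replicates also reaching it, limit read from the data, passing the limit was not always enough; inconclusive means only one of those two conditions met; inactive means neither condition met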
#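 System: N-terminal GST-fused human GASC-1 (KDM4C) fragment, residues 2-372 / Amount: 10 nM GST-KDM4C in enzyme reaction / Also added: H3K9me3 peptide with Fe(II)/2OG / Times: 30 min demethylation and 1 h detection at room temperature / Signal: LANCE TR-FRET / Read-out basis: Fall in 671/618 emission ratio as inhibition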
# Pf Dd2 inh: P. falciparum Dd2 growth inhibitors, primary screen, SYBR Green fluorescence, single dose replicates; activity change, % at 10 µM; 94,000 tested, 2.3% active; 72 h; hits give low values; AID 1159554, 2015; in the data active means activity change below about -80%; inconclusive means no clear call, values can overlap the other calls
# Tcruzi prolif: T. cruzi intracellular proliferation inhibitors, primary screen, cell-based, beta-gal Tulahuen parasites, NIH3T3 host, luminescence. T. cruzi beta-gal in NIH3T3, GalScreen luminescence, 90 h. inhibition, % at 8.34 µM. 77,000 tested, 5.9% active. AID 624255, 2012;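 active means mean inhibition above about 93%, with at least 55% of replicates each passing it, limit read from the data, passing the limit was not always enough; inconclusive means only one of those two conditions holds; inactive means neither condition holds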
# Starred values were filed as active, the others as inactive; u = inconclusive; x = not tested or not shown; ! = not active in a repeat. Only some compounds are listed: those with a hit (about 5.8% of all), similar ones and a draw of the others.
SMILES,IDH1 R132H inh,KDM4C inh,Pf Dd2 inh,Tcruzi prolif
C[C@@H]1CN([C@H](C)CO)C(=O)c2cc(NC(=O)NC3CCCCC3)ccc2O[C@@H](C)CCCCO[C@H]1CN(C)C(=O)Nc1ccc(C(F)(F)F)cc1,0,0,x,x
C[C@H](CO)N1C[C@H](C)[C@@H](CN(C)S(=O)(=O)c2ccccc2F)Oc2cc(-c3ccccc3)ccc2S1(=O)=O,-1,0,-64,69
C[C@H]1CN([C@@H](C)CO)C(=O)Cc2cc(NC(=O)Nc3ccc(F)cc3)ccc2O[C@H]1CN(C)Cc1ccc(C(=O)Nc2ccccc2N)cc1,1,-1,-83*,x
CCCC#Cc1ccc([C@@H]2[C@@H](CO)N(C(=O)C3CCC3)[C@H]2C#N)cc1,x,-1,-35,92
C[C@@H]1CN([C@@H](C)CO)C(=O)c2c(c3ccccc3n2C)-c2ccccc2CO[C@H]1CN(C)Cc1ccc2c(c1)OCO2,x,0,-83*,x
C[C@H](CO)N1C[C@H](C)[C@H](CN(C)Cc2cccc(C(F)(F)F)c2)OCc2ccccc2-c2c(n(C)c3ccccc23)C1=O,x,x,-83*,x
CCCC#Cc1ccc2c(c1)[C@@H]1[C@@H](CCN1S(=O)(=O)c1ccccc1C)[C@@H](CO)N2,x,-1,-84*,x
CC(C)NC(=O)N(C)C[C@H]1Oc2cc(C#Cc3cccc(F)c3)ccc2S(=O)(=O)N([C@H](C)CO)C[C@@H]1C,1,9,-43,4
C[C@@H]1CN([C@H](C)CO)S(=O)(=O)c2ccc(C3=CCCC3)cc2O[C@@H]1CN(C)C(=O)Nc1ccc2c(c1)OCO2,0,0,-20,76
C[C@H](CO)N1C[C@H](C)[C@@H](CN(C)C(=O)Cc2ccccn2)Oc2ncc(-c3ccncc3)cc2C1=O,x,0,5,-5
C[C@@H]1CN([C@@H](C)CO)C(=O)Cc2cc(NS(=O)(=O)c3ccccc3)ccc2O[C@@H]1CN(C)C(=O)NC1CCCCC1,2,0,-4,3
O=C(C[C@@H]1C[C@H]2c3cc(NC(=O)c4ccc5c(c4)OCO5)ccc3O[C@H]2[C@H](CO)O1)NCCN1CCCCC1,0,2,-3,-70
C[C@H]1CN([C@@H](C)CO)S(=O)(=O)c2ccc(/C=C/c3ccccc3)cc2O[C@@H]1CN(C)C(=O)c1ccccc1,0,-5,-73,125*
Cc1ccc(S(=O)(=O)N2CC[C@@H]3[C@@H](CO)Nc4ccc(C#Cc5ccc(F)cc5)cc4[C@@H]32)cc1,x,-2,-11,-5
N#Cc1cccc(-c2ccc(C3[C@@H]4CN(C(=O)Nc5ccc(C(F)(F)F)cc5)C[C@H]3N4)cc2)c1 (some centres not stated),x,-4,-84*!,x
O=C(C[C@@H]1C[C@@H]2c3cc(NC(=O)Nc4ccccc4F)ccc3O[C@@H]2[C@@H](CO)O1)NCc1ccc(Oc2ccccc2)cc1,0,1,-71,15
CCCN(C)C[C@H]1Oc2cc(C#Cc3cccnc3)ccc2S(=O)(=O)N([C@H](C)CO)C[C@@H]1C,0,-3,-82*,89
C[C@@H]1CN([C@H](C)CO)C(=O)c2cc(NC(=O)Nc3ccc(C(F)(F)F)cc3)ccc2O[C@@H](C)CCCCO[C@@H]1CN(C)Cc1ccc(Cl)c(Cl)c1,x,-1,-87*,48
C[C@@H]1CCCCO[C@H](CN(C)Cc2ccc(C(F)(F)F)cc2)[C@H](C)CN([C@@H](C)CO)C(=O)c2cc(NC(=O)Cc3ccccc3)ccc2O1,x,x,-61,-25
C[C@@H]1CN([C@@H](C)CO)C(=O)c2cccc(NC(=O)C3CCCCC3)c2O[C@H]1CN(C)Cc1ccc(C(=O)Nc2ccccc2N)cc1,0,-3,-87*,72
COC(=O)[C@@H]1[C@@H](CO)[C@@H]2Cn3c(ccc(-c4ccc(F)cc4)c3=O)[C@@H]2N1Cc1ccccn1,x,9,-4,73
CCS(=O)(=O)N1CCC2(CC1)CN(C(=O)CN1CCOCC1)[C@H](CO)c1c2c2ccc(OC)cc2n1C,x,x,50,x
C[C@H]1CN([C@@H](C)CO)C(=O)c2c(c3ccccc3n2C)-c2ccccc2CO[C@@H]1CN(C)S(=O)(=O)c1ccccc1C#N,x,x,-77,89
CCCC(=O)Nc1ccc2c(c1)C(=O)N(C)C[C@@H](OC)[C@@H](C)CN(C)[C@H](C)CO2,0,-1,-11,20
Cc1noc(C)c1S(=O)(=O)Nc1ccc2c(c1)CC(=O)N([C@@H](C)CO)C[C@@H](C)[C@H](CN(C)Cc1ccc(Cl)c(Cl)c1)O2,1,-1,-23,-44
SMILES,IDH1 R132H inh,KDM4C inh,Pf Dd2 inh,Tcruzi prolif
CCC(=O)N1CC[C@H]2[C@H](CO)Nc3ccc(-c4ccccc4)cc3[C@H]21,x,-2,4,33
C[C@@H]1CN([C@@H](C)CO)C(=O)c2cccc(NC(=O)CCCCCC(=O)Nc3ccccc3N)c2O[C@@H]1CN(C)Cc1ccccc1,x,2,-87*,x
C[C@@H]1CN([C@H](C)CO)C(=O)c2cc(NC(=O)Nc3ccccc3)ccc2O[C@@H](C)CCCCO[C@@H]1CN(C)Cc1ccc(Cl)c(Cl)c1,x,0,-85*,70
O=C(C[C@H]1CC[C@H]2[C@@H](COC[C@H](O)CN2Cc2ccc3c(c2)OCO3)O1)Nc1ccccc1,x,2,-9,45
Cc1ccc(S(=O)(=O)N(C)C[C@H]2Oc3cc(C#Cc4ccncc4)ccc3S(=O)(=O)N([C@H](C)CO)C[C@@H]2C)cc1,0,-18,-81*,45
CC(C)NC(=O)Nc1ccc2c(c1)C(=O)N([C@H](C)CO)C[C@H](C)[C@@H](CN(C)C(=O)c1ccccc1)OCCCC[C@H](C)O2,-12,0,49,40
CN(C)c1ccc2c(c1)[C@@H]1C[C@@H](CC(=O)NCc3ccc(Oc4ccccc4)cc3)O[C@H](CO)[C@@H]1O2,-1,x,-35,52
CN(C)c1ccc2c(c1)[C@@H]1C[C@@H](CC(=O)NCc3ccccn3)O[C@@H](CO)[C@@H]1O2,-10,28*,-35,-11
COc1ccc(NC(=O)N2CCCCN3[C@H](CO)[C@H](c4ccc(-c5ccccc5F)cc4)[C@@H]3C2)cc1,x,-1,-85*,30
COc1ccc(CN(C)C[C@@H]2Oc3ccc(NC(=O)CCCCCC(=O)Nc4ccccc4N)cc3CC(=O)N([C@H](C)CO)C[C@@H]2C)cc1,0,-1,-85*,x
CCC(=O)N1CC2(C1)[C@H](c1ccc(-c3cccc(OC)c3)cc1)[C@H](CO)N2C(C)=O,x,-3,-5,x
COc1ccc2c3c([nH]c2c1)[C@H](CO)N(S(=O)(=O)c1ccc(C)cc1)CC31CCN(C(=O)Cc2cccnc2)CC1,x,x,-86*,x
